Measurements of several laboratories.
Protocols differ between the studies behind these lines.
Transmembrane protease serine 6: Transmembrane protease serine 6 (Homo sapiens, UniProt Q8IU80)
Palmitoyl-protein thioesterase 1: Palmitoyl-protein thioesterase 1 (Homo sapiens, UniProt P50897)

SMILES | target | effect on | action | technique | concentration | measurement | result
N=C(N)NCCC[C@H](NC(=O)[C@H](CC1CCCCC1)NC(=O)[C@H](Cc1cscn1)NC(=O)CCc1ccccc1)C(=O)c1nc2ccccc2s1 | Transmembrane protease serine 6 | enzyme activity | inhibitor |  | 0.1 µM | remaining activity | 6%
C=CC(=O)N1CCC(COCC(=O)N2CCN(c3nc(-c4cnc(N)nc4C(F)F)nc(N4CCOC[C@@H]4C)n3)CC2)CC1 | Ribosomal protein S6 kinase alpha-2, C-terminal kinase domain (RPS6KA2, Homo sapiens, UniProt Q15349) | binding |  | competition with immobilised ligand | 1 µM | remaining binding | 90%
Cc1cc([C@@H](C)Nc2ccccc2C(=O)O)c2nc(N3CCC(F)(F)CC3)c(C#N)c(=O)n2c1 | Serine/threonine-protein kinase B-raf (BRAF, Homo sapiens, UniProt P15056) | binding |  | competition with immobilised ligand | 10 µM | remaining binding | 74%
O=C(CCCN1CC=C(n2c(=O)[nH]c3ccccc32)CC1)c1ccc(F)cc1 | Palmitoyl-protein thioesterase 1 | enzyme activity | inhibitor |  | 125 µM | inhibition | 1.07%
COc1cc(-c2cncc3c2CN(C)Cc2cc(N4CCNCC4)ccc2-3)cc(OC)c1OC | Muscle, skeletal receptor tyrosine-protein kinase (MUSK, Homo sapiens, UniProt O15146) | enzyme activity | inhibitor |  | 1 µM | remaining activity | 113%
O=C([O-])CCCCCCCNC(=O)c1ccccc1O.[Na+] | Palmitoyl-protein thioesterase 1 | enzyme activity | inhibitor |  | 125 µM | inhibition | 9.21%
N=C(N)NCCC[C@H](NC(=O)[C@H](CCc1ccccc1)NC(=O)[C@H](Cc1cscn1)NC(=O)CCc1ccccc1)C(=O)c1nc2ccccc2s1 | Transmembrane protease serine 6 | enzyme activity | inhibitor |  | 0.1 µM | remaining activity | 2%
CC1CNC(=O)NC1=O (stereo not shown) | Palmitoyl-protein thioesterase 1 | enzyme activity | inhibitor |  | 125 µM | inhibition | -1.19%
C=CCCCCCC(C)(NC(=O)[C@H](Cc1cscn1)NC(=O)CCc1ccccc1)C(=O)N[C@@H](CCCNC(=N)N)C(=O)c1nc2ccccc2s1 (stereo partly shown) | Transmembrane protease serine 6 | enzyme activity | inhibitor |  | 0.1 µM | remaining activity | 101%
CNc1ncc2c(/C=C/C(=O)N3CCC(OC)CC3)nn(Cc3cccc(C(F)(F)F)c3)c2n1 | Cyclin-dependent kinase 6, with cyclin D2 (CDK6, Homo sapiens, UniProt Q00534) | enzyme activity | inhibitor | radiometric | 1 µM | remaining activity | 92%
